This is an account of results in ChEMBL document CHEMBL1949509, “Fluorinated dual antithrombotic compounds based on 1,4-benzoxazine scaffold” (Eur J Med Chem, 2012).

The structures appear in SMILES notation.

For one assay, the target named is Prothrombin (Homo sapiens, UniProt P00734).
The target in another assay is Coagulation factor X (Homo sapiens, UniProt P00742). Put plainly: Inhibition of factor 10a using S-2222 as substrate preincubated for 15 mins prior substrate addition measured for every 10 secs by spectrophotometry. The essentials: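 Amidolytic chromogenic assay. Factor Xa at 1 mBAEEE/mL final with S-2222 at […] final. Inhibitor at three concentrations, diluted from 10 mmol/L DMSO stock, preincubated with enzyme in HBSA buffer for 15 min at 25 °C. A405 read every 10 s. Run in triplicate. Ki by Cheng–Prusoff from initial linear rates, averaged over concentration combinations.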

Assay [1] has as its target Integrin alpha-IIb/beta-3 (Homo sapiens, UniProt P05106+P08514). Description: Displacement of biotinylated fibrinogen from human alpha2b-beta3 receptor after 2 hrs by chemiluminescence assay. Type of assay: protein-complex assay.
In the next assay the target is Integrin alpha-V/beta-3 (Homo sapiens, UniProt P05106+P06756). Put plainly: Displacement of biotinylated fibrinogen from human […] receptor after 2 hrs by chemiluminescence assay. Format: protein-complex assay.
A short description of assay [2]: Selectivity ratio of Ki for trypsin to Ki for thrombin. Summed up: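 Trypsin at 0.5 nkat/mL with S-2222 at 50 and 100; thrombin at 0.5 NIH E/mL with S-2238 at […]. Triplicates, three inhibitor concentrations.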
Assay [3] in a line: Selectivity ratio of Ki for factor 10a to Ki for thrombin. Summed up:
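Factor Xa at 1 mBAEEE/mL with S-2222 at 100 and 200; thrombin at 0.5 NIH E/mL with S-2238 at […]. Triplicates, three inhibitor concentrations.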

Sequence of Coagulation factor X (P00742 41-179 limits assumed): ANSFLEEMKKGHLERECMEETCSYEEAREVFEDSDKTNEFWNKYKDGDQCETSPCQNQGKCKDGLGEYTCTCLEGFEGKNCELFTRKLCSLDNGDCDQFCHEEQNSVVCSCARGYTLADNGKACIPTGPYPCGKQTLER
Sequence of Coagulation factor X (P00742 235-488 limits assumed): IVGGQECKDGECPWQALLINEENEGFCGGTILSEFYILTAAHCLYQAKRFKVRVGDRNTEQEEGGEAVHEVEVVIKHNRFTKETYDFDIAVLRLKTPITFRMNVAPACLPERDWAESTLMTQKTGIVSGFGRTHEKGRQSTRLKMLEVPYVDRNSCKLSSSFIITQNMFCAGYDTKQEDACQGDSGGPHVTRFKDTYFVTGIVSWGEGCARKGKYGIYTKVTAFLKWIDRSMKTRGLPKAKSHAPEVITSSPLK
Sequence of Integrin alpha-IIb/beta-3 (P05106 27-788 limits assumed): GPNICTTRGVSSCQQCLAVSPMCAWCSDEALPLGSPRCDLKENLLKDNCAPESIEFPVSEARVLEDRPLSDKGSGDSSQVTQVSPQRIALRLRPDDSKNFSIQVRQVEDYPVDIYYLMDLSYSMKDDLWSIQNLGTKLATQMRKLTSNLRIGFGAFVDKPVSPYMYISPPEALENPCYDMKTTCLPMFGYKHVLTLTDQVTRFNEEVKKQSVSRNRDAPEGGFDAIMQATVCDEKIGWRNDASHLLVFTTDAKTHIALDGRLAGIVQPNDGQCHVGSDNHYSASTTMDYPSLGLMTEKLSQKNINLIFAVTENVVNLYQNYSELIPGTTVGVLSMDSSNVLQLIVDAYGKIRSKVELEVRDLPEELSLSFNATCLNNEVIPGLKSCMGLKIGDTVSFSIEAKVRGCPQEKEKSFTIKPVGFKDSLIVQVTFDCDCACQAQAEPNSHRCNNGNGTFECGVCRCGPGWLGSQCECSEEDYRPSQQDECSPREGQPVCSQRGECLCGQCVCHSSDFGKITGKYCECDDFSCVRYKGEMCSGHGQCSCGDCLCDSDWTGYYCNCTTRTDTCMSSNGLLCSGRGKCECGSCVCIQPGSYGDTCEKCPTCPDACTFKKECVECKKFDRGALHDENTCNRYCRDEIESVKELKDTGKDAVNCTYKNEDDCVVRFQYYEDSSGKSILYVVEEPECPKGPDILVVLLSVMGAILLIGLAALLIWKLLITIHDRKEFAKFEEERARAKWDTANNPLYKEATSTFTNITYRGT
Sequence of Integrin alpha-IIb/beta-3 (P08514 32-887 limits assumed): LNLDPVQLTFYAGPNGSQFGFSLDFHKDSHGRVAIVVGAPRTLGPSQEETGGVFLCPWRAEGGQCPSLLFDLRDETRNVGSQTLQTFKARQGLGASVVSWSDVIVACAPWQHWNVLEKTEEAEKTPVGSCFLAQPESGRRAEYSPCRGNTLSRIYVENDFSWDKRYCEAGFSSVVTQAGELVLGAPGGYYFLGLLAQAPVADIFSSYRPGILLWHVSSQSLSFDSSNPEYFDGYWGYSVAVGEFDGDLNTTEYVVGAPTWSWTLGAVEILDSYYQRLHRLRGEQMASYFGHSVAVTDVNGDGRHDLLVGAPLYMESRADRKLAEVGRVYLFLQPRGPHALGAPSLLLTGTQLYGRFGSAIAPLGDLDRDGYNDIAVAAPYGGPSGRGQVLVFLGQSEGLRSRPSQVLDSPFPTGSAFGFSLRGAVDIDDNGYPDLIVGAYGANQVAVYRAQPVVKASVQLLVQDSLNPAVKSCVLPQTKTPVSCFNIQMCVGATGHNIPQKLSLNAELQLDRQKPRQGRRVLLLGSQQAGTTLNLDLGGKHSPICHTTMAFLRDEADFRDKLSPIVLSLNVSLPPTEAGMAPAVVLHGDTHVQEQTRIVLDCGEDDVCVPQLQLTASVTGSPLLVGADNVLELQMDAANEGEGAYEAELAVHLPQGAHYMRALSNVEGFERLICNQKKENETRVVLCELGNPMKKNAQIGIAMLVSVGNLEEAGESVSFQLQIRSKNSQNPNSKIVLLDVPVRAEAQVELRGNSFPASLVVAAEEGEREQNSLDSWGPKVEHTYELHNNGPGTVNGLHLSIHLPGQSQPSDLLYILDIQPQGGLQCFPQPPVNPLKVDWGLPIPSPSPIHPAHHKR
Sequence of Integrin alpha-IIb/beta-3 (P08514 891-1039 limits assumed): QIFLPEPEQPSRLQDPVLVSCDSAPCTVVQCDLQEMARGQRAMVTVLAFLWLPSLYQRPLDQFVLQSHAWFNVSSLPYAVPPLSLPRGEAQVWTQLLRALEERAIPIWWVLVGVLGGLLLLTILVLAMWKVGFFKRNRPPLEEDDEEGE
Sequence of Integrin alpha-V/beta-3 (P05106 27-788 limits assumed): as the sequence (P05106 27-788 limits assumed) above
Sequence of Integrin alpha-V/beta-3 (P06756 31-889 limits assumed): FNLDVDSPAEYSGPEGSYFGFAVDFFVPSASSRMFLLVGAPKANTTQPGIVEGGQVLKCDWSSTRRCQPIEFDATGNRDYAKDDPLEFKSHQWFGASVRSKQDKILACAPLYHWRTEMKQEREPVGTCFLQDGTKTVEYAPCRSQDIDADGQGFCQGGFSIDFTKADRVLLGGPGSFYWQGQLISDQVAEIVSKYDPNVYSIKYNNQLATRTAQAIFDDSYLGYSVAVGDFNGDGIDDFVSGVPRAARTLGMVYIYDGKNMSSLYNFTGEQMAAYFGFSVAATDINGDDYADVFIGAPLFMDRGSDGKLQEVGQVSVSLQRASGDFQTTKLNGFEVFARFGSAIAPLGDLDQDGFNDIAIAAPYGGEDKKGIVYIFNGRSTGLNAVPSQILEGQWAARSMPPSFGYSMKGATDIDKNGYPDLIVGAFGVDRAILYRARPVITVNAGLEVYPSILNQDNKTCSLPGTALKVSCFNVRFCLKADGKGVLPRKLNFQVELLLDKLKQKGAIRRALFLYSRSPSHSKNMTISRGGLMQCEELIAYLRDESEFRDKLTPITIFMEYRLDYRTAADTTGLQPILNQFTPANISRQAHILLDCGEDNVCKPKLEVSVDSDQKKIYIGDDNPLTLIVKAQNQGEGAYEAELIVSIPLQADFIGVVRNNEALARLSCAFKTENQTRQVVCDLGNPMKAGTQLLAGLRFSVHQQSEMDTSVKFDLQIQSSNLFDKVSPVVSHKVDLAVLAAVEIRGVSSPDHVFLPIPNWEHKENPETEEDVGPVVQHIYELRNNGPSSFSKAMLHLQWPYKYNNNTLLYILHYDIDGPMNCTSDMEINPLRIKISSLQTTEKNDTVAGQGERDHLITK
Sequence of Integrin alpha-V/beta-3 (P06756 891-1048 limits assumed): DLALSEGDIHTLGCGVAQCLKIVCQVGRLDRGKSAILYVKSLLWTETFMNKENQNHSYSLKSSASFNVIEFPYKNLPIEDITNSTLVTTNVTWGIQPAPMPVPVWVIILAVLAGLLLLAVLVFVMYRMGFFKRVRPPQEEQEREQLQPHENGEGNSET

For orientation: Ki means the dissociation constant of the complex between target and ligand, obtained from inhibition or displacement. A higher Ki goes with weaker binding. What is called IC50 is the concentration that gives 50% inhibition. On to `CN1CC(C)(COc2ccc(C(=N)N)cc2)Oc2cc(N(CC(=O)O)Cc3cc(F)cc(F)c3)ccc21` (configuration not stated), for which the results for the Ki at Prothrombin and on Coagulation factor X were 0.2 µM and 4 µM, respectively. For the same molecule, the IC50 in assay [1] is 45 µM; at Integrin alpha-V/beta-3, over 100 µM. Also, the Ratio Ki in assay [2] worked out at 6.5; in assay [3], 20.
As to `CN1CC(C)(COc2ccc(C(=N)N)cc2)Oc2cc(N(Cc3ccccc3)C(=O)C(=O)O)ccc21` (configuration not stated), the figures for the IC50 (in assay [1]; at Integrin alpha-V/beta-3) were 39 µM and over 100 µM, respectively.
Take `CCOC(=O)C(=O)N(Cc1ccccc1)c1ccc2c(c1)N(C)CC(C)(COc1ccc(C(=N)N)cc1)O2` (configuration not stated): the concentration for half-maximal inhibition (IC50) is 49 µM in assay [1] and over 100 µM at Integrin alpha-V/beta-3.
In the case of `CN1CC(C)(COc2ccc(C(=N)N)cc2)Oc2cc(N(Cc3cc(F)cc(F)c3)C(=O)C(=O)O)ccc21` (configuration not stated), the Ki on Coagulation factor X was determined as 1.6 µM. The IC50 in assay [1] was 31 µM; at Integrin alpha-V/beta-3, over 100 µM.
Regarding `CCOC(=O)C(=O)N(Cc1ccccc1)c1ccc2c(c1)OC(C)(COc1ccc(C(=N)N)cc1)CN2C` (configuration not stated), the values for the IC50 (in assay [1]; on Integrin alpha-V/beta-3) were 52 µM and over 100 µM, respectively.
As to `CCOC(=O)CN(Cc1cccc(F)c1)c1ccc2c(c1)N(C)CC(C)(COc1ccc(C(=N)N)cc1)O2` (configuration not stated), the Ki came out at 0.8 µM at Prothrombin and 6.8 µM on Coagulation factor X. Besides, the IC50 (in assay [1]; on Integrin alpha-V/beta-3) was over 100 µM each time.
As to `CCOC(=O)CN(Cc1ccccc1)c1ccc2c(c1)N(C)CC(C)(COc1ccc(C(=N)N)cc1)O2` (configuration not stated), the IC50 in assay [1] is 54 µM; on Integrin alpha-V/beta-3, over 100 µM.
Turning to `CN1CC(C)(COc2ccc(C(=N)N)cc2)Oc2ccc(N(CC(=O)O)Cc3cc(F)cc(F)c3)cc21` (configuration not stated), the Ki on Prothrombin was 0.76 µM; at Coagulation factor X, 9.8 µM. For the same molecule, the IC50 in assay [1] was 2.5 µM; on Integrin alpha-V/beta-3, over 100 µM.
As to `CCOC(=O)CN(Cc1ccc(F)c(F)c1)c1ccc2c(c1)N(C)CC(C)(COc1ccc(C(=N)N)cc1)O2` (configuration not stated), the Ki on Prothrombin worked out at 0.83 µM; on Coagulation factor X, 8 µM. Further, the IC50 (in assay [1]; on Integrin alpha-V/beta-3) was over 100 µM in each case.
With `CN1CC(C)(COc2ccc(C(=N)N)cc2)Oc2cc(N(CC(=O)O)Cc3cccc(F)c3)ccc21` (configuration not stated), the Ki at Prothrombin was determined as 0.32 µM; at Coagulation factor X, 6.6 µM. Also, the IC50 in assay [1] was 60 µM; on Integrin alpha-V/beta-3, over 100 µM. Also, in assay [2], the Ratio Ki is 5.
As to `CCOC(=O)C(=O)N(Cc1cc(F)cc(F)c1)c1ccc2c(c1)OC(C)(COc1ccc(C(=N)N)cc1)CN2C` (configuration not stated), the Ki at Prothrombin was 0.018 µM; on Coagulation factor X, 0.79 µM. Further, the IC50 (in assay [1]; on Integrin alpha-V/beta-3) was over 100 µM each time.
The molecule `CN1CC(C)(COc2ccc(C(=N)N)cc2)Oc2cc(N(Cc3ccc(F)c(F)c3)C(=O)C(=O)O)ccc21` (configuration not stated) displayed a Ki on Coagulation factor X of 3.6 µM. For the same molecule, the IC50 in assay [1] is 31 µM; at Integrin alpha-V/beta-3, over 100 µM.
On to `CCOC(=O)CN(Cc1ccccc1)c1ccc2c(c1)OC(C)(COc1ccc(C(=N)N)cc1)CN2C` (configuration not stated), for which the Ki on Prothrombin is 0.32 µM. Further, the IC50 in assay [1] is 28 µM; on Integrin alpha-V/beta-3, over 100 µM.
In turn, `CCOC(=O)C(=O)N(Cc1ccc(F)cc1)c1ccc2c(c1)N(C)CC(C)(COc1ccc(C(=N)N)cc1)O2` (configuration not stated) came in with a Ki at Coagulation factor X of 5.49 µM. The results for the half-maximal inhibitory concentration (IC50) (in assay [1]; at Integrin alpha-V/beta-3) were over 10 µM and over 100 µM, respectively.
Turning to `CN1CC(C)(COc2ccc(C(=N)N)cc2)Oc2ccc(N(CC(=O)O)Cc3ccc(F)cc3)cc21` (configuration not stated), the Ki at Prothrombin amounted to 0.75 µM; on Coagulation factor X it was 7.7 µM. In addition, the IC50 in assay [1] was 2 µM; on Integrin alpha-V/beta-3, over 100 µM.
On Coagulation factor X, `CN1CC(C)(COc2ccc(C(=N)N)cc2)Oc2ccc(N(Cc3cc(F)cc(F)c3)C(=O)C(=O)O)cc21` (configuration not stated) came in with a Ki of 14 µM. For the same molecule, the IC50 in assay [1] is 3.4 µM; at Integrin alpha-V/beta-3 it was over 100 µM.
On Coagulation factor X, `CCOC(=O)CN(Cc1cc(F)cc(F)c1)c1ccc2c(c1)OC(C)(COc1ccc(C(=N)N)cc1)CN2C` (configuration not stated) yielded a Ki of 15 µM. In addition, the IC50 (in assay [1]; on Integrin alpha-V/beta-3) was over 100 µM throughout.
Regarding `CN1CC(C)(COc2ccc(C(=N)N)cc2)Oc2ccc(N(Cc3cccc(F)c3)C(=O)C(=O)O)cc21` (configuration not stated), the Ki at Coagulation factor X came to 18 µM. In addition, the IC50 in assay [1] was 2.2 µM; at Integrin alpha-V/beta-3 it was over 100 µM.
In the same order, the values of `CCOC(=O)CN(Cc1cccc(F)c1)c1ccc2c(c1)OC(C)(COc1ccc(C(=N)N)cc1)CN2C` (configuration not stated) are 1.2 µM, over 100 µM and over 100 µM.
For the molecule `CN1CC(C)(COc2ccc(C(=N)N)cc2)Oc2ccc(N(Cc3ccc(F)c(F)c3)C(=O)C(=O)O)cc21` (configuration not stated), affinity at Coagulation factor X was put at a Ki of 14 µM. The values for the IC50 (in assay [1]; on Integrin alpha-V/beta-3) were 2.5 µM and over 100 µM, respectively.
As to `CCOC(=O)C(=O)N(Cc1cccc(F)c1)c1ccc2c(c1)N(C)CC(C)(COc1ccc(C(=N)N)cc1)O2` (configuration not stated), the Ki at Coagulation factor X came out at 4.9 µM. Besides, the IC50 (in assay [1]; on Integrin alpha-V/beta-3) was over 100 µM in each case.
At Coagulation factor X, `CCOC(=O)C(=O)N(Cc1cc(F)cc(F)c1)c1ccc2c(c1)N(C)CC(C)(COc1ccc(C(=N)N)cc1)O2` (configuration not stated) came in with a Ki of 6 µM. For the same molecule, the IC50 (in assay [1]; on Integrin alpha-V/beta-3) was over 100 µM in each case.
As for `CN1CC(C)(COc2ccc(C(=N)N)cc2)Oc2cc(N(CC(=O)O)Cc3ccc(F)cc3)ccc21` (configuration not stated), the results for the Ki at Prothrombin and on Coagulation factor X were 0.24 µM and 5.6 µM, respectively. For the same molecule, the figures for the IC50 (in assay [1]; at Integrin alpha-V/beta-3) were 49 µM and over 100 µM, respectively.
Molecule `CCOC(=O)CN(Cc1ccc(F)c(F)c1)c1ccc2c(c1)OC(C)(COc1ccc(C(=N)N)cc1)CN2C` (configuration not stated) displayed a Ki at Coagulation factor X of 1.5 µM. Moreover, the IC50 (in assay [1]; at Integrin alpha-V/beta-3) was over 100 µM in each case.
Turning to `CN1CC(C)(COc2ccc(C(=N)N)cc2)Oc2ccc(N(Cc3ccccc3)C(=O)C(=O)O)cc21` (configuration not stated), the IC50 was 2.8 µM in assay [1] and over 100 µM at Integrin alpha-V/beta-3.
`CN1CC(C)(COc2ccc(C(=N)N)cc2)Oc2cc(N(Cc3cccc(F)c3)C(=O)C(=O)O)ccc21` (configuration not stated) returned a Ki on Coagulation factor X of 4.1 µM. Also, the IC50 in assay [1] is 33 µM; on Integrin alpha-V/beta-3, over 100 µM.
Consider `CN1CC(C)(COc2ccc(C(=N)N)cc2)Oc2ccc(N(CC(=O)O)Cc3cccc(F)c3)cc21` (configuration not stated), for which the Ki at Prothrombin came to 0.67 µM; on Coagulation factor X, 7.6 µM. Further, the IC50 is 1.5 µM in assay [1] and over 100 µM at Integrin alpha-V/beta-3.
On Coagulation factor X, `CN1CC(C)(COc2ccc(C(=N)N)cc2)Oc2ccc(N(Cc3ccc(F)cc3)C(=O)C(=O)O)cc21` (configuration not stated) yielded a Ki of 16.3 µM. Further, the IC50 in assay [1] is 1.8 µM; at Integrin alpha-V/beta-3, over 100 µM.
For `CN1CC(C)(COc2ccc(C(=N)N)cc2)Oc2ccc(N(CC(=O)O)Cc3ccc(F)c(F)c3)cc21` (configuration not stated), the figures for the Ki at Prothrombin and at Coagulation factor X were 0.33 µM and 6.5 µM, respectively. The figures for the IC50 (in assay [1]; at Integrin alpha-V/beta-3) were 1.1 µM and over 100 µM, respectively. The Ratio Ki in assay [2] was 1.7; in assay [3] it was 20.
Molecule `CCOC(=O)CN(Cc1cc(F)cc(F)c1)c1ccc2c(c1)N(C)CC(C)(COc1ccc(C(=N)N)cc1)O2` (configuration not stated) gave a Ki at Coagulation factor X of 9.8 µM. For the same molecule, the IC50 (in assay [1]; at Integrin alpha-V/beta-3) was over 100 µM throughout.
In turn, `CN1CC(C)(COc2ccc(C(=N)N)cc2)Oc2cc(N(Cc3ccc(F)cc3)C(=O)C(=O)O)ccc21` (configuration not stated) displayed a Ki at Coagulation factor X of 7.7 µM. Further, the IC50 in assay [1] is 34 µM; on Integrin alpha-V/beta-3 it was over 100 µM.
In the case of `CCOC(=O)C(=O)N(Cc1ccc(F)cc1)c1ccc2c(c1)OC(C)(COc1ccc(C(=N)N)cc1)CN2C` (configuration not stated), the Ki at Prothrombin worked out at 0.023 µM; at Coagulation factor X, 2.83 µM. The IC50 (in assay [1]; at Integrin alpha-V/beta-3) was over 100 µM in each case.
For `CN1CC(C)(COc2ccc(C(=N)N)cc2)Oc2cc(N(CC(=O)O)Cc3ccc(F)c(F)c3)ccc21` (configuration not stated), the values for the Ki at Prothrombin and on Coagulation factor X were 0.81 µM and 4.4 µM, respectively. For the same molecule, the figures for the half-inhibitory concentration (IC50) (in assay [1]; on Integrin alpha-V/beta-3) were 80 µM and over 100 µM, respectively. The Ratio Ki in assay [2] is 1.6; in assay [3], 5.4.
As for `CCOC(=O)C(=O)N(Cc1ccc(F)c(F)c1)c1ccc2c(c1)OC(C)(COc1ccc(C(=N)N)cc1)CN2C` (configuration not stated), the Ki was found to be 0.028 µM on Prothrombin and 1.6 µM on Coagulation factor X. Further, the IC50 (in assay [1]; on Integrin alpha-V/beta-3) was over 100 µM each time.
At Coagulation factor X, `CCOC(=O)C(=O)N(Cc1ccc(F)c(F)c1)c1ccc2c(c1)N(C)CC(C)(COc1ccc(C(=N)N)cc1)O2` (configuration not stated) displayed a Ki of 4.7 µM. The IC50 (in assay [1]; on Integrin alpha-V/beta-3) was over 100 µM each time.
Consider `CCOC(=O)CN(Cc1ccc(F)cc1)c1ccc2c(c1)OC(C)(COc1ccc(C(=N)N)cc1)CN2C` (configuration not stated), for which the Ki was 0.36 µM at Prothrombin and 1.6 µM at Coagulation factor X. Besides, the IC50 (in assay [1]; at Integrin alpha-V/beta-3) was over 100 µM in each case.
As for `CCOC(=O)C(=O)N(Cc1cccc(F)c1)c1ccc2c(c1)OC(C)(COc1ccc(C(=N)N)cc1)CN2C` (configuration not stated), the results for the Ki at Prothrombin and at Coagulation factor X were 0.019 µM and 1.6 µM, respectively. In addition, the IC50 (in assay [1]; on Integrin alpha-V/beta-3) was over 100 µM each time.
Turning to `CCOC(=O)CN(Cc1ccc(F)cc1)c1ccc2c(c1)N(C)CC(C)(COc1ccc(C(=N)N)cc1)O2` (configuration not stated), the Ki was 0.72 µM at Prothrombin and 6.66 µM on Coagulation factor X. Further, the IC50 (in assay [1]; on Integrin alpha-V/beta-3) was over 100 µM each time.
